Consider one compound from ChEMBL document CHEMBL4196230, “Design, Synthesis, and Blood-Brain Barrier Transport Study of Pyrilamine Derivatives as Histone Deacetylase Inhibitors” (ACS Med Chem Lett, 2018).

The target in data set [1] is T1, Polyamine deacetylase HDAC10 (Homo sapiens, UniProt Q969S8).
T1 sequence (Q969S8 whole entry): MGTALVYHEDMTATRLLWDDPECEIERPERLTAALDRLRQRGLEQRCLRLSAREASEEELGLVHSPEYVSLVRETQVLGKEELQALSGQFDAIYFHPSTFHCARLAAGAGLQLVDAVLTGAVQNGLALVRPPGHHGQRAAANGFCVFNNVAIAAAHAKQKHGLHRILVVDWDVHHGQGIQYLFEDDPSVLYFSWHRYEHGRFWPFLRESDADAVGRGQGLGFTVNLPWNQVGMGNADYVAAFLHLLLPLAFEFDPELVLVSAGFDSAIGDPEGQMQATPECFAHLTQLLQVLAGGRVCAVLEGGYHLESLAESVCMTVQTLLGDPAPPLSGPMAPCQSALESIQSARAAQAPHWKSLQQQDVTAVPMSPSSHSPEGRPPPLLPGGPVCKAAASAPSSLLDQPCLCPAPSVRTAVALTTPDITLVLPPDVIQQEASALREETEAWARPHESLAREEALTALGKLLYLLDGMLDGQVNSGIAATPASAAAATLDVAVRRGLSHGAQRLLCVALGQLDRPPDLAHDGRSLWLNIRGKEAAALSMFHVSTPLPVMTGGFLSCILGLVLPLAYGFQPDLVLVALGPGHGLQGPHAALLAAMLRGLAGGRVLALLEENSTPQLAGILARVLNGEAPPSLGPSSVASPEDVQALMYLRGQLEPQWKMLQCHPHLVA
Put plainly: Inhibition of human HDAC10 expressed in baculovirus infected Sf9 insect cells using HDAC substrate 3 measured after 30 mins by fluorescence assay.

A short description of data set [2]: Substrate activity at PYSOCA in human CMEC/D3 cells assessed as transporter-mediated drug uptake measured for 2 mins at 37degC. In kind it is ADME, cell-based.
Data set [3] is described as follows: Substrate activity at PYSOCA in human CMEC/D3 cells assessed as transporter-mediated drug uptake clearance assessed per mg protein at 4degC measured up to 10 mins. It counts as ADME, cell-based. An outline of the steps:
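Uptake by hCMEC/D3 cells followed over time at 37 °C or 4 °C. Clearance was calculated from the initial linear slope, expressed per mg protein. Mean ± S.E., n = 4.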

The target in data set [4] is Histone deacetylase 3/Nuclear receptor corepressor 2 (HDAC3/NCoR2) (Homo sapiens, UniProt O15379). Put plainly: Inhibition of human full length C-terminal His-tagged HDAC3/N-terminal GST-tagged human NCOR2 (395 to 489 residues) co-expressed in baculovirus infected Sf9 insect cells using HDAC substrate 3 measured after 30 mins by fluorescence assay.
Data set [5] concerns the target Histone deacetylase 5 (Homo sapiens) (UniProt Q9UQL6). The data set can be described thus: Inhibition of human recombinant HDAC5 expressed in baculovirus infected insect cells at 30 uM using HDAC class 2a substrate measured after 30 mins by fluorescence assay relative to control.
A short description of data set [6]: Substrate activity at PYSOCA in human CMEC/D3 cells assessed as transporter-mediated drug uptake measured for 1 min at 37degC in presence of NH4Cl under intracellular alkalization condition. It counts as ADME, cell-based. An outline of the steps:
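hCMEC/D3 cells were pretreated in transport buffer with or without 30 mM NH4Cl. Uptake was then measured at 37 °C for 1 min with or without 30 mM NH4Cl (Control, Pre and Acute conditions). Mean ± S.E., n = 4.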

In data set [7] the target is Histone deacetylase (Homo sapiens) (UniProt Q13547+O15379+Q9UBN7+Q92769+Q9UQL6+Q8WUI4+Q9BY41+Q96DB2+P56524+Q9UKV0+Q969S8). The conditions noted are these: at 10 µM.
The target of data set [8] is T2, Histone deacetylase 7 (Homo sapiens) (UniProt Q8WUI4).
T2 sequence (whole entry): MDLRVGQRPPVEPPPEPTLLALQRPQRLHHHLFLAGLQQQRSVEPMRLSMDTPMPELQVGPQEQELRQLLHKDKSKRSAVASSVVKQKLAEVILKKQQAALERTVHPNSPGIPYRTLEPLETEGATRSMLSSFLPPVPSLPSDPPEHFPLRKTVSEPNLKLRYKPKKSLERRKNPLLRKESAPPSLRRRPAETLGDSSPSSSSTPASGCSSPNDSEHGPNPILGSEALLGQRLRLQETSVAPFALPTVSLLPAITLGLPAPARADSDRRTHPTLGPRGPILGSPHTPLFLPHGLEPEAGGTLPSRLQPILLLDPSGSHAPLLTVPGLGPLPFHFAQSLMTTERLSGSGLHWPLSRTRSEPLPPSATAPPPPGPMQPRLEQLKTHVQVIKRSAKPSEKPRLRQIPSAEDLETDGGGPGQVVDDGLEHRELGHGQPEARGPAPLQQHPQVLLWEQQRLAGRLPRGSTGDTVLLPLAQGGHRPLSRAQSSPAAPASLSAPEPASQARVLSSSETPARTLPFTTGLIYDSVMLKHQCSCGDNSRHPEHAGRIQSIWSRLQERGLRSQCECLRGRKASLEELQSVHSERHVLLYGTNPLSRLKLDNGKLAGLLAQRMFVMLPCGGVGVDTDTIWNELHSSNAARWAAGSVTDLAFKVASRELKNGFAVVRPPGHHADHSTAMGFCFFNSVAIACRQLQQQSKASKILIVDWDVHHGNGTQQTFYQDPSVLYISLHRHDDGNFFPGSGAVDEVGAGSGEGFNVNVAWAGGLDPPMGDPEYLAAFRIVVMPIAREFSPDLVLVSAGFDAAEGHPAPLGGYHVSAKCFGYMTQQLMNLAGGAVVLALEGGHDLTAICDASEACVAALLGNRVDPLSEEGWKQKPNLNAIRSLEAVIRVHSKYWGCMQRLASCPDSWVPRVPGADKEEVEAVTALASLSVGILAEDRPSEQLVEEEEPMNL
The data set can be described thus: Inhibition of recombinant human HDAC7 (518 to end residues) expressed in baculovirus infected insect cells at 30 uM using HDAC class 2a substrate measured after 30 mins by fluorescence assay relative to control.

Data set [9] addresses T3, Histone deacetylase 8 (Homo sapiens) (UniProt Q9BY41).
T3 sequence (whole entry): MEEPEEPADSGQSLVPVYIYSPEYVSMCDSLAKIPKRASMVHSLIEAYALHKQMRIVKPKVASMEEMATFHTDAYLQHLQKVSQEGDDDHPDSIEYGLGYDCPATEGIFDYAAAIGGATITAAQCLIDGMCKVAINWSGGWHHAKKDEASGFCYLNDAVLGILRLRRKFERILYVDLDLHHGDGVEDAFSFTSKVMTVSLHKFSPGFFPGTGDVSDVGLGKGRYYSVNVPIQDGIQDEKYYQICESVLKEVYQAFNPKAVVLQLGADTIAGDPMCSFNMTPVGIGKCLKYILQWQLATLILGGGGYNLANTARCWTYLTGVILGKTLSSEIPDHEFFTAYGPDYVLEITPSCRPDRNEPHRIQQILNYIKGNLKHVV
Put plainly: Inhibition of recombinant human full length C-terminal His-tagged HDAC8 expressed in baculovirus infected insect cells at 30 uM using HDAC class 2a substrate measured after 30 mins by fluorescence assay relative to control.

The source made the active and inactive calls. The calls are words filed in the database; no cut-off is given here. Some results are limits rather than exact numbers.

Histone deacetylase 5 (Homo sapiens), sequence (Q9UQL6 whole entry): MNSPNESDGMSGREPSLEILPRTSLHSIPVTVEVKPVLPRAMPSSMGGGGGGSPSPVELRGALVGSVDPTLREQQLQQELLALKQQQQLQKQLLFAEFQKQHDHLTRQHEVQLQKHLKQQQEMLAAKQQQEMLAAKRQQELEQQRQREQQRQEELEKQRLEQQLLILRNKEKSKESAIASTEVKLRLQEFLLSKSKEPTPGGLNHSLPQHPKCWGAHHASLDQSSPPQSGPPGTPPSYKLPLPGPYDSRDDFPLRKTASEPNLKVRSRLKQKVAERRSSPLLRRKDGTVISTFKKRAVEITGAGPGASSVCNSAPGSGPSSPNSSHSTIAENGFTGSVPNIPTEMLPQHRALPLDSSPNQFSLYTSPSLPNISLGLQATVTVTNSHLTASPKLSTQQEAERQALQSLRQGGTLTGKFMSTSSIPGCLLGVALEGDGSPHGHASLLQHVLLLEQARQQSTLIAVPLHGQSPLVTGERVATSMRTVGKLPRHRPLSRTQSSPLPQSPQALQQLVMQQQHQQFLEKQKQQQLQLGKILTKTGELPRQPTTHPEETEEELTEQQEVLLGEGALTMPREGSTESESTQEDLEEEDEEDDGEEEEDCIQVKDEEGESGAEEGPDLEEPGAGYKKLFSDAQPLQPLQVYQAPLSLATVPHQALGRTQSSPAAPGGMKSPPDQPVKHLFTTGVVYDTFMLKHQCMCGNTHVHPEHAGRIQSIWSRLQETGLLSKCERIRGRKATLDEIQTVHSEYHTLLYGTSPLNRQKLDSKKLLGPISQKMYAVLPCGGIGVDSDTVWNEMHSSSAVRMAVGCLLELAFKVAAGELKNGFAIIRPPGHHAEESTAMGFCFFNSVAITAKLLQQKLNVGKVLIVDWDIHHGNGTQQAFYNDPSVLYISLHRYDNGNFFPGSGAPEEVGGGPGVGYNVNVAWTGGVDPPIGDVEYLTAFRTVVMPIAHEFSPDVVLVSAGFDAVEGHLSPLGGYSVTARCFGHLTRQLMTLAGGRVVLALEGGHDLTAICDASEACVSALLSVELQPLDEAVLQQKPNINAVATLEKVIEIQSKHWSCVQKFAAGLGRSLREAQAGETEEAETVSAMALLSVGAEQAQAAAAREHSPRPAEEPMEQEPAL
Histone deacetylase 3/Nuclear receptor corepressor 2 (HDAC3/NCoR2), sequence (O15379 whole entry, the tested form may be a part): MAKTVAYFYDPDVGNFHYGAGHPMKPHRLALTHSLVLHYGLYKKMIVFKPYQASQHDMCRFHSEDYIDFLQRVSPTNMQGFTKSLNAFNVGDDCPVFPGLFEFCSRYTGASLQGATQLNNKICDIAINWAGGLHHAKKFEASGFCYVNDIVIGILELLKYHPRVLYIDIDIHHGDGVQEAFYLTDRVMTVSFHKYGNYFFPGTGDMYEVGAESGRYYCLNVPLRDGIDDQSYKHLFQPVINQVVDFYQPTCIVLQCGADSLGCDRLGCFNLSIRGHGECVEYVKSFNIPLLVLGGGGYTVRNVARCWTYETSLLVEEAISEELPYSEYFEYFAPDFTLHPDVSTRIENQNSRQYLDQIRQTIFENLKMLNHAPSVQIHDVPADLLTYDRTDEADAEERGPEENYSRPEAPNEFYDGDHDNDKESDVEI
Histone deacetylase 3/Nuclear receptor corepressor 2 (HDAC3/NCoR2), sequence (Q9Y618 whole entry, further chain, the tested form may be a part): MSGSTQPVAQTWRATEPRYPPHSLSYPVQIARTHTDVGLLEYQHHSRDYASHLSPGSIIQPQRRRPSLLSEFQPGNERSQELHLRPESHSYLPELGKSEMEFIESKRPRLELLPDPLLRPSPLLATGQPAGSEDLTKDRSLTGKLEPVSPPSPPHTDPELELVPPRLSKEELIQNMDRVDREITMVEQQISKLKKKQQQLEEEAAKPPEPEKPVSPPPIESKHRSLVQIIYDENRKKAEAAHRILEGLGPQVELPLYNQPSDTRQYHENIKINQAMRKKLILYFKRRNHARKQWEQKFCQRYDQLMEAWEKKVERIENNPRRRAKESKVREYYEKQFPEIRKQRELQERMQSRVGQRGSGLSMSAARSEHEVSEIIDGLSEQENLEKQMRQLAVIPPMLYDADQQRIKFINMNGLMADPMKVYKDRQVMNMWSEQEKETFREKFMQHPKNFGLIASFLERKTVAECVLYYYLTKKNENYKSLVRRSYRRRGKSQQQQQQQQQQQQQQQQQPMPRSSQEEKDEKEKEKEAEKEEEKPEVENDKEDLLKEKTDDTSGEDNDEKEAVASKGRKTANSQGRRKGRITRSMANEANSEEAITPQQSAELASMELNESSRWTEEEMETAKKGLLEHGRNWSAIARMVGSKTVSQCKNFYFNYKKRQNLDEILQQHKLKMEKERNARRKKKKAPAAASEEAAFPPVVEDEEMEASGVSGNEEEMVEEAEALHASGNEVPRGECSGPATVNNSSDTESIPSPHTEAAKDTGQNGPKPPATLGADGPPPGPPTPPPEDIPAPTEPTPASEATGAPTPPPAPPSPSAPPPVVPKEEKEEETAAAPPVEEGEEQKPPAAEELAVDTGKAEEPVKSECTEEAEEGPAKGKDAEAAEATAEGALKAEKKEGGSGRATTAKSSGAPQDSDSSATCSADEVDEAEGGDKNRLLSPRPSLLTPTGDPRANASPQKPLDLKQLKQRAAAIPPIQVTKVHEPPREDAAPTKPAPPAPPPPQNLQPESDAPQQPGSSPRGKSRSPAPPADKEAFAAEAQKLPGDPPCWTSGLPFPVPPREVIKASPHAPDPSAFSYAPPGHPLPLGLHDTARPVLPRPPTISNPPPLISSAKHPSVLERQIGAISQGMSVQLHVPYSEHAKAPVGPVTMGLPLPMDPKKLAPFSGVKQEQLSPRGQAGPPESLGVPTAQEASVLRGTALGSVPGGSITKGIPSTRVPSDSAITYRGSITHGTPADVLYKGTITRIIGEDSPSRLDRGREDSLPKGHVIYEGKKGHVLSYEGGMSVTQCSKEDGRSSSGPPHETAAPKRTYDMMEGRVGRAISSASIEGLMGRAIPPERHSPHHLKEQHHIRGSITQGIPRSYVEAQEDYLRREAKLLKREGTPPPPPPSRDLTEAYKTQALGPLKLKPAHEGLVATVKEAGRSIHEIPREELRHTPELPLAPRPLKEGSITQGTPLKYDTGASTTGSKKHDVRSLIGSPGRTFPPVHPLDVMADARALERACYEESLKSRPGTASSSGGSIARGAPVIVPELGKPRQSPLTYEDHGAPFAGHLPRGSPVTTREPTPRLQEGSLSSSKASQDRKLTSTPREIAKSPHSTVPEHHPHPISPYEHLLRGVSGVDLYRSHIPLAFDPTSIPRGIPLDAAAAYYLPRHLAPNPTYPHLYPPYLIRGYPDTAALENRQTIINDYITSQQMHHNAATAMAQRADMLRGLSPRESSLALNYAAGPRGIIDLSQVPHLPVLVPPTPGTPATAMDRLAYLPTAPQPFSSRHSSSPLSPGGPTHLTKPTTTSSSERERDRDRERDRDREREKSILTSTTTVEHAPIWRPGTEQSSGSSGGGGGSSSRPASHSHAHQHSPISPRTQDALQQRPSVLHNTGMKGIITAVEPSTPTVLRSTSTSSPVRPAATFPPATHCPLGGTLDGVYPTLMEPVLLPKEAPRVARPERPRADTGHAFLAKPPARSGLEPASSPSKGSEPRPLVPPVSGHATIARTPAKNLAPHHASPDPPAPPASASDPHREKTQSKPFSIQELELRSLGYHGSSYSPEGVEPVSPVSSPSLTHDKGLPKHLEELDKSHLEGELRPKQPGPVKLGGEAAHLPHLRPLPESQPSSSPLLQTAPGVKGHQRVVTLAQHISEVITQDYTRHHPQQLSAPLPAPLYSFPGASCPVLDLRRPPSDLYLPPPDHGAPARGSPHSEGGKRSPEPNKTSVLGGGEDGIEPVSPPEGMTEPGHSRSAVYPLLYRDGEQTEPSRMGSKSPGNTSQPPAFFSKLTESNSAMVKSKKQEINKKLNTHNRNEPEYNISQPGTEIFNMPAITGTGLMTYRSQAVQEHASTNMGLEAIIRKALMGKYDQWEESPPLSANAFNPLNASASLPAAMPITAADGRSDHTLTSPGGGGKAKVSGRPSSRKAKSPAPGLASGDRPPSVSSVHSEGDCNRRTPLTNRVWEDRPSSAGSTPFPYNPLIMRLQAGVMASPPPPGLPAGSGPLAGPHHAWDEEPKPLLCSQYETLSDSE

Regarding `COc1ccc(CN(CCN(C)C)c2ccc(C(=O)Nc3ccccc3N)cn2)cc1`, the IC50 (in general, the concentration that inhibits the measured activity by half) turned out to be 15.5 µM in [1] and 12 µM in data set [4]. Moreover, the figures for the Activity entry in data set [2], in data set [3] and in [6] were “Dose-dependent effect”, “Not Active” and “Not Active”, respectively. The inhibition in [5], in data set [8] and in data set [9] was less than 10% throughout. The inhibition (usually the relative decrease from the control value, in per cent) in data set [7] is “Active”.
